# Measurements reported in ChEMBL document CHEMBL6177921, “Enhancing the antimycobacterial efficacy of pyridine-4-carbohydrazide: linkage to additional antimicrobial agents via oxocarboxylic acids” (RSC Med Chem, 2025).
# Columns and labels:
# [1] = Hemolytic activity in human Red blood cells assessed as effect of lipid bilayer membrane incubated for 1 hr by absorbance based spectrophotometric analysis; type: toxicity, cell-based; conditions: erythrocyte
# Method in brief: (§1)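 Human erythrocyte suspension mixed 1:1 with compound in Hartmann's solution at final 125 μM, final DMSO 1.0% (v/v), 37 °C for 1 h. After centrifugation, released haemoglobin in the supernatant was read at 405 nm. Negative control was hRBCs with 1.0% DMSO; positive control was hRBCs sonicated for 1 min.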
# [2] = Hemolytic activity in human Red blood cells assessed as hemolysis rate incubated for 1 hr by absorbance based spectrophotometric analysis relative to control; type: toxicity, cell-based, Erythrocyte; conditions: read-out: Activity; method in brief: as §1
# [3] = test system: Mycobacterium avium; experiment: Antimycobacterial activity against INH/RIF/rifabutin/OFX/EMB resistant Mycobacterium avium CNCTC 330/88 assessed as bacterial growth inhibition incubated for 21 days by two-fold serial dilution method; type: functional; conditions: CNCTC 330/88, 504 h, time 21 day
# Method in brief: (§2)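 M. avium CNCTC 330/88 (stock suspension dilution 10−5) grown in Šula's semisynthetic liquid medium; two-fold serial dilutions 1000 to 1 μM from DMSO stocks (final DMSO 1.0% v/v); final load 1.5 × 10^5 CFU mL−1; MIC read visually as lowest concentration giving complete growth inhibition after 14 and 21 days.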
# [4] = test system: Mycobacterium tuberculosis; experiment: Antimycobacterial activity against multidrug sensitive Mycobacterium tuberculosis H37Rv CNCTC 331/88 assessed as bacterial growth inhibition incubated for 14 days by two-fold serial dilution method; type: functional; conditions: H37Rv CNCTC 331/88, 336 h, time 14 day
# [5] = test system: Mycobacterium tuberculosis; experiment: Antimycobacterial activity against Mycobacterium tuberculosis H37Rv CNCTC 331/88 assessed as bacterial growth inhibition incubated for 21 days by two fold serial dilution method; type: functional; conditions: H37Rv CNCTC 331/88, 504 h, time 21 day
# [6] = test system: Mycobacterium kansasii; experiment: Antimycobacterial activity against multi-drug resistant Mycobacterium kansasii CNCTC 6509/96 clinical isolate assessed as bacterial growth inhibition incubated for 14 days by two-fold serial dilution method; type: functional; conditions: CNCTC 6509/96, 336 h, time 14 day
# Method in brief: (§3)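 M. kansasii clinical isolate 6509/96 (stock dilution 10−4) in Šula's semisynthetic liquid medium; two-fold serial dilutions 1000 to 1 μM, DMSO final 1.0% v/v; final load 1.5 × 10^5 CFU mL−1; MIC read visually as complete growth inhibition at 7, 14 and 21 days.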
# [7] = test system: Mycobacterium kansasii; experiment: Antimycobacterial activity against INH/RIF/rifabutin/OFX/EMB Mycobacterium kansasii CNCTC 6509/96 clinical isolate assessed as bacterial growth inhibition incubated for 7 days by two-fold serial dilution method; type: functional; conditions: CNCTC 6509/96, 168 h, time 7 day
# Method in brief: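 Šula's liquid semisynthetic medium; M. kansasii clinical isolate 6509/96 used at stock dilution 10−4, final ~1.5 × 10^5 CFU mL−1. Two-fold dilutions ran 1000–1 μM with final DMSO 1.0% (v/v). MIC was read visually as complete growth inhibition after 7, 14 and 21 days.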
# [8] = test system: Mycobacterium avium; experiment: Antimycobacterial activity against INH/RIF/rifabutin/OFX/EMB resistant Mycobacterium avium CNCTC 330/88 assessed as bacterial growth inhibition incubated for 14 days by two-fold serial dilution method; type: functional; conditions: CNCTC 330/88, 336 h, time 14 day; method in brief: as §2
# [9] = test system: Mycobacterium kansasii; experiment: Antimycobacterial activity against multi-drug resistant Mycobacterium kansasii clinical isolate CNCTC 6509/96 assessed as bacterial growth inhibition incubated for 21 days by two-fold serial dilution method; type: functional; conditions: CNCTC 6509/96, 504 h, time 21 day; method in brief: as §3
# [10] = test system: Trichophyton interdigitale; experiment: Antifungal activity against Trichophyton interdigitale CCM 8377 measured after 24 to 48 hrs by microdilution broth method; type: functional; conditions: time 24-48 hrs
# [11] = test system: Lichtheimia corymbifera; experiment: Antifungal activity against Lichtheimia corymbifera CCM 8077 measured after 24 to 48 hrs by microdilution broth method; type: functional; conditions: time 24-48 hrs
# Method in brief: (§4)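 Filamentous fungi tested by broth microdilution per EUCAST with minor changes. Compounds were tested at 0.98–500 μM with final DMSO ≤1.0% (v/v). Plates were incubated statically, dark and humidified, at 35 ± 2 °C for 24 and 48 h. MIC was the lowest concentration showing no visible growth.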
# [12] = test system: Aspergillus fumigatus; experiment: Antifungal activity against Aspergillus fumigatus ATCC 204305 measured after 24 to 48 hrs by microdilution broth method; type: functional; conditions: time 24-48 hrs; method in brief: as §4
# [13] = test system: Candida albicans; experiment: Antifungal activity against Candida albicans CCM 8320 measured after 24 to 48 hrs by microdilution broth method; type: functional; conditions: time 24-48 hrs
# Method in brief: (§5)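 Yeast broth microdilution per EUCAST, slightly modified. Medium was RPMI-1640 with 2% glucose, MOPS-buffered to pH 7.0. Compounds were tested at 0.98–500 μM with final DMSO ≤1.0% (v/v). Inoculum came from 18–24 h cultures, final ~1–5 × 10^5 CFU mL−1. Plates were incubated statically, dark and humidified, at 35 ± 2 °C. MIC was read visually at 24 and 48 h (no visible growth).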
# [14] = test system: Candida albicans; experiment: Antifungal activity against Candida albicans ATCC 24443 measured after 24 to 48 hrs by microdilution broth method; type: functional; conditions: time 24-48 hrs; method in brief: as §5
# [15] = test system: Aspergillus flavus; experiment: Antifungal activity against Aspergillus flavus CCM 8363 measured after 24 to 48 hrs by microdilution broth method; type: functional; conditions: time 24-48 hrs; method in brief: as §4
# [16] = test system: Pichia kudriavzevii; experiment: Antifungal activity against Candida krusei ATCC 6258 measured after 24 to 48 hrs by microdilution broth method; type: functional; conditions: time 24-48 hrs; method in brief: as §5
# [17] = test system: Candida parapsilosis; experiment: Antifungal activity against Candida parapsilosis ATCC 22019 measured after 24 to 48 hrs by microdilution broth method; type: functional; conditions: Lodderomyces parapsilosis, time 24-48 hrs; method in brief: as §5
# [18] = test system: Candida tropicalis; experiment: Antifungal activity against Candida tropicalis ATCC 750 measured after 24 to 48 hrs by microdilution broth method; type: functional; conditions: time 24-48 hrs; method in brief: as §5
# [19] = test system: Candida parapsilosis; experiment: Antifungal activity against Candida parapsilosis CCM 8260 measured after 24 to 48 hrs by microdilution broth method; type: functional; conditions: Lodderomyces parapsilosis, time 24-48 hrs; method in brief: as §5
# [20] = test system: Trichophyton interdigitale; experiment: Antifungal activity against Trichophyton interdigitale ATCC 9533 measured after 24 to 48 hrs by microdilution broth method; type: functional; conditions: time 24-48 hrs
# [21] = test system: Pichia kudriavzevii; experiment: Antifungal activity against Candida krusei CCM 8271 measured after 24 to 48 hrs by microdilution broth method; type: functional; conditions: time 24-48 hrs; method in brief: as §5
# [22] = test system: Candida tropicalis; experiment: Antifungal activity against Candida tropicalis CCM 8264 measured after 24 to 48 hrs by microdilution broth method; type: functional; conditions: time 24-48 hrs; method in brief: as §5
# [23] = test system: Staphylococcus epidermidis; experiment: Antibacterial activity against Staphylococcus epidermidis ATCC 12228 assessed as bacterial growth inhibition incubated for 24 to 48 hrs by broth microdilution method; type: functional; conditions: time 24-48 hrs
# Method in brief: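 Broth microdilution in cation-adjusted Mueller-Hinton broth, adapted from EUCAST. Compounds were tested at 0.98–500 μM with final DMSO ≤1.0% (v/v). Inoculum came from 16–24 h cultures, final ~5 × 10^5 CFU mL−1. Plates were incubated statically, dark and humidified, at 35 ± 2 °C. MIC was read by eye at 24 and 48 h as the lowest concentration with no visible growth.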
# [24] = test system: Staphylococcus aureus; experiment: Antibacterial activity against methicillin-resistant Staphylococcus aureus ATCC 43300 assessed as bacterial growth inhibition incubated for 24 to 48 hrs by broth microdilution method; type: functional; conditions: time 24-48 hrs
# Method in brief: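 Broth microdilution per EUCAST with slight modification in cation-adjusted Mueller-Hinton broth; compounds from DMSO stocks (final DMSO ≤1.0% v/v), 0.98–500 μM; final inoculum about 5 × 10^5 CFU mL−1 from 16–24 h cultures; static incubation in dark, humidified air at 35 ± 2 °C; MIC read by eye at 24 and 48 h as lowest concentration without visible growth.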
SMILES,hemolysis at 1 h [2],MIC [3],MIC [4],MIC [5],MIC [6],MIC [7],MIC [8],MIC [9],MIC [10],MIC [11],MIC [12],MIC [13],MIC [14],MIC [15],MIC [16],MIC [17],MIC [18],MIC [19],MIC [20],MIC [21],further results
COc1nc2ccc(Br)cc2cc1[C@@H](c1ccccc1)[C@@](O)(CCN(C)C)c1cccc2ccccc12 [BEDAQUILINE],–,–,–,–,–,–,–,–,–,–,–,–,–,–,–,–,–,–,–,–,Activity [1]: Toxic
C/C(=N\NC(=O)c1ccncc1)C(=O)Nc1ccc(-c2ccccc2)cc1,0.01%,> 250 µM,≤ 0.25 µM,≤ 0.25 µM,8 µM,8 µM,> 250 µM,16 µM,–,–,–,–,–,–,–,–,–,–,–,–,–
NC(=O)c1cnccn1 [PYRAZINAMIDE],0.01%,–,–,–,–,–,–,–,–,–,–,–,–,–,–,–,–,–,–,–,–
NNC(=O)c1ccncc1 [ISONIAZID],0.01%,> 250 µM,1 µM,1 µM,8 µM,8 µM,> 250 µM,16 µM,–,–,–,–,–,–,–,–,–,–,–,–,–
C/C(=N\NC(=O)c1ccncc1)C(=O)Nc1ccc(Sc2ccc([N+](=O)[O-])cc2)cc1,–,500 µM,0.25 µM,0.25 µM,1 µM,1 µM,500 µM,2 µM,–,–,–,–,–,–,–,–,–,–,–,–,Activity [1]: Non-toxic
C/C(=N\NC(=O)c1ccncc1)C(=O)Nc1ccc(Oc2ccccc2)cc1,–,500 µM,0.25 µM,0.25 µM,≤ 1 µM,≤ 1 µM,500 µM,2 µM,> 500 µM,> 500 µM,> 500 µM,> 500 µM,> 500 µM,> 500 µM,> 500 µM,> 500 µM,> 500 µM,> 500 µM,> 500 µM,> 500 µM,Activity [1]: Non-toxic; MIC [22]: > 500 µM
C/C(=N\NC(=O)c1ccncc1)C(=O)NNC(N)=S,–,1000 µM,1 µM,2 µM,32 µM,16 µM,1000 µM,32 µM,–,–,–,–,–,–,–,–,–,–,–,–,MIC [23]: 125 µM
C/C(=N\NC(=O)c1ccncc1)C(=O)Nc1ccc(S(=O)(=O)Nc2nc(C)cc(C)n2)cc1,–,500 µM,1 µM,1 µM,32 µM,16 µM,500 µM,32 µM,> 500 µM,> 500 µM,> 500 µM,> 500 µM,> 500 µM,> 500 µM,> 500 µM,> 500 µM,> 500 µM,> 500 µM,> 500 µM,> 500 µM,MIC [22]: > 500 µM
C/C(=N\NC(=O)c1ccncc1)C(=O)Nc1ccc(S(=O)(=O)Nc2nccs2)cc1,–,≥ 1000 µM,1 µM,1 µM,16 µM,16 µM,≥ 1000 µM,16 µM,> 500 µM,> 500 µM,> 500 µM,> 500 µM,> 500 µM,> 500 µM,> 500 µM,> 500 µM,> 500 µM,> 500 µM,> 500 µM,> 500 µM,MIC [22]: > 500 µM
COc1ccc(NS(=O)(=O)c2ccc(NC(=O)/C(C)=N/NC(=O)c3ccncc3)cc2)nn1,–,≥ 1000 µM,1 µM,1 µM,32 µM,32 µM,≥ 1000 µM,32 µM,> 500 µM,> 500 µM,> 500 µM,> 500 µM,> 500 µM,> 500 µM,> 500 µM,> 500 µM,> 500 µM,> 500 µM,> 500 µM,> 500 µM,MIC [22]: > 500 µM
CO[C@H]1/C=C/O[C@@]2(C)Oc3c(C)c(O)c4c(O)c(c(/C=N/N5CCN(C)CC5)c(O)c4c3C2=O)NC(=O)/C(C)=C\C=C\[C@H](C)[C@H](O)[C@@H](C)[C@@H](O)[C@@H](C)[C@H](OC(C)=O)[C@@H]1C [RIFAMPIN],0.01%,–,–,–,–,–,–,–,–,–,–,–,–,–,–,–,–,–,–,–,–
C/C(=N\NC(=O)c1ccncc1)C(=O)NNC(=O)c1ccncc1,–,500 µM,0.25 µM,0.5 µM,16 µM,8 µM,500 µM,16 µM,–,–,–,–,–,–,–,–,–,–,–,–,MIC [24]: 500 µM; MIC [23]: 250 µM
COC(=O)c1ccc(NC(=O)/C(C)=N/NC(=O)c2ccncc2)cc1O,–,≥ 1000 µM,0.5 µM,0.5 µM,16 µM,8 µM,≥ 1000 µM,16 µM,–,–,–,–,–,–,–,–,–,–,–,–,MIC [23]: 125 µM
C/C(=N\NC(=O)c1ccncc1)C(=O)Nc1ccc(S(N)(=O)=O)cc1,–,≥ 1000 µM,2 µM,2 µM,64 µM,32 µM,≥ 1000 µM,64 µM,> 500 µM,> 500 µM,> 500 µM,> 500 µM,> 500 µM,> 500 µM,> 500 µM,> 500 µM,> 500 µM,> 500 µM,> 500 µM,> 500 µM,MIC [22]: > 500 µM
CC[C@@H](CO)NCCN[C@@H](CC)CO [ETHAMBUTOL],0.01%,–,–,–,–,–,–,–,–,–,–,–,–,–,–,–,–,–,–,–,–
